Source: paper PMC7845017 (ACS Central Science, 2021)

What was measured:
Experiment in all cases: Broth microdilution MIC
E. coli W3110 = type: cell-based, Escherichia coli; conditions: E. coli W3110, Müller-Hinton medium, 16–20 h at 37 °C; at least two independent duplicates
Outline: (§1)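 MIC reported in μg/mL. Each strain was grown in Müller-Hinton medium and incubated for 16–20 h at 37 °C. Every strain was tested in at least two independent duplicates.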

A. baumannii ATCC 19606 = type: cell-based, Acinetobacter baumannii; conditions: A. baumannii ATCC 19606, Müller-Hinton medium, 16–20 h at 37 °C; at least two independent duplicates
Outline: as §1

P. aeruginosa PAO1 = type: cell-based, Pseudomonas aeruginosa; conditions: P. aeruginosa PAO1, Müller-Hinton medium, 16–20 h at 37 °C; at least two independent duplicates
Outline: as §1

K. pneumoniae NCTC418 = type: cell-based, Klebsiella pneumoniae; conditions: K. pneumoniae NCTC418, Müller-Hinton medium, 16–20 h at 37 °C; at least two independent duplicates
Outline: as §1

In the case of KYKKALKKLAKLL [rac-SB1], the “E. coli MIC” value (E. coli W3110) was 1 µg/mL, the “A.baumannii MIC” value (A. baumannii ATCC 19606) was 2 µg/mL and the “P. aeruginosa MIC” value (P. aeruginosa PAO1) was 2 µg/mL. The “K. pneumoniae MIC” value (K. pneumoniae NCTC418) was 16 µg/mL.
With KYKKALKKLAKLL [sr-SB1] the “E. coli MIC” value (E. coli W3110) was 32 µg/mL, the “A.baumannii MIC” value (A. baumannii ATCC 19606) was >64 µg/mL and the “P. aeruginosa MIC” value (P. aeruginosa PAO1) was >64 µg/mL. The “K. pneumoniae MIC” value (K. pneumoniae NCTC418) was >64 µg/mL.
polymyxin B [PMB, reference compound] was tested, and the “E. coli MIC” value (E. coli W3110) was 0.25 µg/mL, the “A.baumannii MIC” value (A. baumannii ATCC 19606) was 0.25 µg/mL and the “P. aeruginosa MIC” value (P. aeruginosa PAO1) was 0.25 µg/mL. For the same substance, the “K. pneumoniae MIC” value (K. pneumoniae NCTC418) was 0.25 µg/mL.
VQWRAIRVRVIR [sr-DJK5] was tested, and the “E. coli MIC” value (E. coli W3110) was 16 µg/mL, the “A.baumannii MIC” value (A. baumannii ATCC 19606) was >64 µg/mL and the “P. aeruginosa MIC” value (P. aeruginosa PAO1) was >64 µg/mL. The “K. pneumoniae MIC” value (K. pneumoniae NCTC418) was >64 µg/mL.
For ILPWKWPWWPWRR [sr-Indo], the “E. coli MIC” value (E. coli W3110) was 16 µg/mL, the “A.baumannii MIC” value (A. baumannii ATCC 19606) was 8 µg/mL and the “P. aeruginosa MIC” value (P. aeruginosa PAO1) was >64 µg/mL. For the same substance, the “K. pneumoniae MIC” value (K. pneumoniae NCTC418) was 16 µg/mL.
In the case of KYKKALKKLAKLL [sr^3/1-SB1], the “E. coli MIC” value (E. coli W3110) was 16 µg/mL, the “A.baumannii MIC” value (A. baumannii ATCC 19606) was >64 µg/mL and the “P. aeruginosa MIC” value (P. aeruginosa PAO1) was >64 µg/mL. The “K. pneumoniae MIC” value (K. pneumoniae NCTC418) was >64 µg/mL.
For KYKKALKKLAKLL [sr^1/3-SB1], the “E. coli MIC” value (E. coli W3110) was 16 µg/mL, the “A.baumannii MIC” value (A. baumannii ATCC 19606) was >64 µg/mL and the “P. aeruginosa MIC” value (P. aeruginosa PAO1) was >64 µg/mL. For the same substance, the “K. pneumoniae MIC” value (K. pneumoniae NCTC418) was >64 µg/mL.
